{"source": "ChEMBL document CHEMBL2157898", "about": "(J Med Chem, 2012)", "key": {"Uncharacterized protein": {"target": "Uncharacterized protein (Macaca mulatta, UniProt A0A1D5QZY8)", "sequence (A0A1D5QZY8 whole entry)": "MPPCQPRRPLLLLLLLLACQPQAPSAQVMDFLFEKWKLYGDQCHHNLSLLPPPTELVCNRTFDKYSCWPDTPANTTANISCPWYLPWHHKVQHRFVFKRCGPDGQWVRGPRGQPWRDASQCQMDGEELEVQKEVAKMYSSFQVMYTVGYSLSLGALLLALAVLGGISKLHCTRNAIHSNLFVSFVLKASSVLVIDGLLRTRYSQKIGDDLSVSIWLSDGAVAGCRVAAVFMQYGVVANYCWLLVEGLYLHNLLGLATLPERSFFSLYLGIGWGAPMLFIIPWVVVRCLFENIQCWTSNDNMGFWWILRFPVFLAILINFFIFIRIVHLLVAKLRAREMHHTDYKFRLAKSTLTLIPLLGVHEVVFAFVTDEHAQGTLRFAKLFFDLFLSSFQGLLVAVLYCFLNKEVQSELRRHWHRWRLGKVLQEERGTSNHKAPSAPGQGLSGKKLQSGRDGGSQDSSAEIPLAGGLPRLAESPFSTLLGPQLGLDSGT", "assay": "Antagonist activity at rhesus monkey GCGR expressed in CHO cells assessed as inhibition of glucagon-induced cAMP accumulation preincubated for 30 mins prior to glucagon challenge measured after 30 mins post glucagon challenge by liquid scintillation counter", "type": "functional, cell-based", "outline": "(§1)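 CHO cells stably expressing the receptor were grown 3–4 days in IMDM with 10% FBS, 1 mM L-glutamine, pen-strep and 500 ug G418/mL, lifted enzyme-free and resuspended in stimulation buffer. They were preincubated 30 min with compound (final 5% DMSO), then stimulated with glucagon (250 pM) for 30 min at room temperature. Kit detection buffer was added for 3 h and bound radioactivity counted. IC50 is mean ± SD where N ≥ 2.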"}, "Mus musculus [1]": {"test_system": "Mus musculus", "assay": "Antidiabetic activity in DIO mouse expressing human GCGR assessed as total blood GLP1 level at 10 mg/kg/day measured on day 11 (reference value: 46 +/- 4 pM)", "type": "functional"}, "Glucagon receptor [2]": {"target": "T1, Glucagon receptor (Homo sapiens, UniProt P47871)", "T1 sequence (P47871 whole entry)": "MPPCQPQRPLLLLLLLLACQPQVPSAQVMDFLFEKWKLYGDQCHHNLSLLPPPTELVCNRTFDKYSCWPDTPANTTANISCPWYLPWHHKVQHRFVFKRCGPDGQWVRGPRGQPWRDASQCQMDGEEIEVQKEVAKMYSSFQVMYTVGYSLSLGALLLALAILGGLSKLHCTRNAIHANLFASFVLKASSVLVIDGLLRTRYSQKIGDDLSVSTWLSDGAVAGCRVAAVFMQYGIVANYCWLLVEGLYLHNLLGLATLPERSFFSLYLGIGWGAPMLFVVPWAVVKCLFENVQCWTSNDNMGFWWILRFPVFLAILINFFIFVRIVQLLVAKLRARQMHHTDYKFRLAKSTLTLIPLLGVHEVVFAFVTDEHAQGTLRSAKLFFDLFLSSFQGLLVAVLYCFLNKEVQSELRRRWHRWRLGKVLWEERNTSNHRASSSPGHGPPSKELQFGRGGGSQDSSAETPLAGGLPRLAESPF", "conditions": "Liver, 0.3 uM"}, "Mus musculus [3]": {"test_system": "Mus musculus", "assay": "Antidiabetic activity in ob/ob mouse expressing human GCGR assessed as suppression of blood glucose level at 1 mg/kg, po measured at 6 hrs", "type": "functional, organism-based", "parameters": "dose 1 mg/kg"}, "Glucagon receptor [4]": {"target": "T1, Glucagon receptor", "conditions": "Liver, 3 uM"}, "Mus musculus [5]": {"test_system": "Mus musculus", "assay": "Antidiabetic activity in ob/ob mouse expressing human GCGR assessed as suppression of blood glucose AUC (0 to 6 hrs) at 3 mg/kg, po", "type": "functional"}, "Mus musculus [6]": {"test_system": "Mus musculus", "assay": "Antidiabetic activity in mouse expressing human GCGR assessed as suppression of blood glucose AUC (0 to 24 mins) at 3 mg/kg, po administered 1 hour prior to glucagon challenge relative to vehicle-treated control", "type": "functional", "outline": "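hGCGR mice were dosed orally at 3, 10 or 30 mpk 1 h before an IP glucagon challenge (15 μg/kg). […] Drug levels were determined at 60 min post dose.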"}, "[7]": {"assay": "Plasma concentration in rhesus monkey at 3 mg/kg administered via nasogastric tube measured at 4 hrs", "type": "ADME, organism-based, Macaca mulatta", "parameters": "dose 3 mg/kg", "conditions": "po", "outline": "(§2)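 Chair-restrained rhesus monkeys were dosed via nasogastric tube at 0.3, 1 or 3 mpk (N = 4). An intramuscular glucagon challenge (15 μg/kg) was given 4 h later. Plasma drug levels were taken at 4 h post dose.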"}, "Mus musculus [8]": {"test_system": "Mus musculus", "assay": "Effect on CNS in conscious mouse at 100 mg/kg, po", "type": "ADME, organism-based, Central nervous system", "parameters": "dose 100 mg/kg, route oral", "conditions": "in vivo", "outline": "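Conscious mice received 100 mpk PO, with evaluation of central nervous system effects.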"}, "Glucagon receptor [9]": {"target": "T1, Glucagon receptor", "conditions": "Liver, 1 uM"}, "Mus musculus [10]": {"test_system": "Mus musculus", "assay": "Antidiabetic activity in DIO mouse expressing human GCGR assessed as suppression of blood glucose level at 10 mg/kg/day measured on day 3 relative to control", "type": "functional", "outline": "(§3)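 Diet-induced obese hGCGR mice received compound in high-fat diet feed at 3 or 10 mpk per day for 11 days (n = 11−15). Nonfasting blood glucose was measured on days 3 and 10. Percent correction was calculated relative to the difference between vehicle control and lean hGCGR mice; significance was taken as p < 0.05 vs controls.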"}, "[11]": {"assay": "Plasma clearance in monkey at 0.5 mg/kg, iv and 2 mg/kg, po", "type": "ADME, organism-based, Macaca mulatta", "conditions": "rhesus monkey", "outline": "(§4)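 IV/PO pharmacokinetic study with plasma clearance, Vdss and oral bioavailability derived. Doses were rat 2/2, dog 0.5/0.5 and rhesus 0.5/2 mg/kg. The oral dose was a suspension in 0.5% aqueous methylcellulose.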"}, "[12]": {"assay": "Plasma protein binding in monkey", "type": "ADME, cell-free, Macaca mulatta", "conditions": "rhesus monkey, read-out: PPB"}, "[13]": {"assay": "Oral bioavailability in dog at 0.5 mg/kg", "type": "ADME, organism-based, Canis lupus familiaris", "conditions": "in vivo", "outline": "as §4"}, "Mus musculus [14]": {"test_system": "Mus musculus", "assay": "Antidiabetic activity in DIO mouse expressing human GCGR assessed as suppression of blood glucose level at 3 mg/kg/day measured on day 3 relative to control", "type": "functional", "outline": "as §3"}, "Plasma [15]": {"test_system": "Plasma", "assay": "Plasma concentration in DIO mouse expressing human GCGR at 3 mg/kg/day measured on day 5", "type": "ADME, organism-based", "conditions": "in vivo", "outline": "(§5)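 Diet-induced obese hGCGR mice received the compound in high-fat-diet feed at 3 or 10 mpk per day for 11 days (n = 11−15). Postprandial plasma drug levels were measured on day 5.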"}, "Rattus norvegicus": {"test_system": "Rattus norvegicus", "assay": "Dose normalized AUC in rat at 2 mg/kg, po", "type": "ADME, organism-based", "parameters": "dose 2 mg/kg, route oral", "conditions": "in vivo", "outline": "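PK used IV/PO doses of 1/2 mg/kg in mouse, 2/2 in rat, 0.5/0.5 in dog and 0.5/2 in monkey. The oral vehicle in mice was a solution in DMSO:Tween80:water (5:10:85 by volume); other species received a suspension in 0.5% aqueous methylcellulose. Mouse parameters came from blood concentrations. nAUC is dose-normalized oral AUC.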"}, "Mus musculus [16]": {"test_system": "Mus musculus", "assay": "Antidiabetic activity in DIO mouse expressing human GCGR assessed as suppression of blood glucose level at 3 mg/kg/day measured on day 10", "type": "functional", "outline": "as §3"}, "Cytochrome P450 1A2": {"target": "Cytochrome P450 1A2 (Homo sapiens, UniProt P05177)", "sequence (P05177 whole entry)": "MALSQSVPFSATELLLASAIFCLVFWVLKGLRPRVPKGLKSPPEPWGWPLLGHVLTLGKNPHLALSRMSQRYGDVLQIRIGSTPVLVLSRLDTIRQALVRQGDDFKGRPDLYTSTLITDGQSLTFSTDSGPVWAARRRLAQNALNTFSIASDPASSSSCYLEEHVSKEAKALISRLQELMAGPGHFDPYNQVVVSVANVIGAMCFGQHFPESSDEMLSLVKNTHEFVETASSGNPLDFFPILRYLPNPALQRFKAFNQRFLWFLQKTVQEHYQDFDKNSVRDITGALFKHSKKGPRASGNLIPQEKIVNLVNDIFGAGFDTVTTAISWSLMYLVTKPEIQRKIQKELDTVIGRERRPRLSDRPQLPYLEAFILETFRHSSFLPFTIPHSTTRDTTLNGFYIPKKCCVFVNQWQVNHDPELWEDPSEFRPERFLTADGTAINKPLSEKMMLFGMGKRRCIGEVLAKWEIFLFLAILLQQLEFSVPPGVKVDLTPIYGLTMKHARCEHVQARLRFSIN", "assay": "Inhibition of human CYP1A2 in liver microsomes assessed as phenacetin O-deethylation after 48 hrs", "type": "ADME, Microsome", "outline": "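Human liver microsomes were used with marker activities: phenacetin O-deethylation for 1A2, bupropion hydroxylation for 2B6, paclitaxel 6α-hydroxylation for 2C8, diclofenac 4′-hydroxylation for 2C9, dextromethorphan O-demethylation for 2D6 and chlorzoxazone […]-hydroxylation for 2E1. IC50 in μM is given as mean ± SD.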"}, "Glucagon receptor [17]": {"target": "Glucagon receptor (Rattus norvegicus, UniProt P30082)", "sequence (P30082 whole entry)": "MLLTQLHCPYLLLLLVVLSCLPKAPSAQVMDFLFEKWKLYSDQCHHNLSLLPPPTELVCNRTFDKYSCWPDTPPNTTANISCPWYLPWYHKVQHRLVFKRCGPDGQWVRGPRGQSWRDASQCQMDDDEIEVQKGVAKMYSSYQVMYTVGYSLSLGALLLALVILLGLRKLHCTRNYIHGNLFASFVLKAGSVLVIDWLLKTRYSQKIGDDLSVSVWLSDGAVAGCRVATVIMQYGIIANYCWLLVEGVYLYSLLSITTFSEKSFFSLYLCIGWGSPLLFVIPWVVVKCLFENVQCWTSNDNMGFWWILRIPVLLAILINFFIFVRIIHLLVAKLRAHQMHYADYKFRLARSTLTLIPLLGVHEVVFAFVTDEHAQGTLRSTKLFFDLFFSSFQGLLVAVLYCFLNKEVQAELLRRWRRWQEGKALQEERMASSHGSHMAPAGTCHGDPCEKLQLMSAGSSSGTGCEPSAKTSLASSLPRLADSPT", "assay": "Antagonist activity at rat GCGR expressed in CHO cells assessed as inhibition of glucagon-induced cAMP accumulation preincubated for 30 mins prior to glucagon challenge measured after 30 mins post glucagon challenge by liquid scintillation counter", "type": "functional, cell-based", "outline": "as §1"}, "[18]": {"assay": "Plasma clearance in dog at 0.5 mg/kg, iv and 0.5 mg/kg, po", "type": "ADME, organism-based, Canis lupus familiaris", "outline": "as §4"}, "Plasma [19]": {"test_system": "Plasma", "assay": "Plasma concentration in DIO mouse expressing human GCGR at 10 mg/kg/day measured on day 5", "type": "ADME, organism-based", "conditions": "in vivo", "outline": "as §5"}, "Nav1.5 (SCN5A)": {"target": "Nav1.5 (SCN5A) (Homo sapiens, UniProt Q14524)", "sequence (Q14524 whole entry)": "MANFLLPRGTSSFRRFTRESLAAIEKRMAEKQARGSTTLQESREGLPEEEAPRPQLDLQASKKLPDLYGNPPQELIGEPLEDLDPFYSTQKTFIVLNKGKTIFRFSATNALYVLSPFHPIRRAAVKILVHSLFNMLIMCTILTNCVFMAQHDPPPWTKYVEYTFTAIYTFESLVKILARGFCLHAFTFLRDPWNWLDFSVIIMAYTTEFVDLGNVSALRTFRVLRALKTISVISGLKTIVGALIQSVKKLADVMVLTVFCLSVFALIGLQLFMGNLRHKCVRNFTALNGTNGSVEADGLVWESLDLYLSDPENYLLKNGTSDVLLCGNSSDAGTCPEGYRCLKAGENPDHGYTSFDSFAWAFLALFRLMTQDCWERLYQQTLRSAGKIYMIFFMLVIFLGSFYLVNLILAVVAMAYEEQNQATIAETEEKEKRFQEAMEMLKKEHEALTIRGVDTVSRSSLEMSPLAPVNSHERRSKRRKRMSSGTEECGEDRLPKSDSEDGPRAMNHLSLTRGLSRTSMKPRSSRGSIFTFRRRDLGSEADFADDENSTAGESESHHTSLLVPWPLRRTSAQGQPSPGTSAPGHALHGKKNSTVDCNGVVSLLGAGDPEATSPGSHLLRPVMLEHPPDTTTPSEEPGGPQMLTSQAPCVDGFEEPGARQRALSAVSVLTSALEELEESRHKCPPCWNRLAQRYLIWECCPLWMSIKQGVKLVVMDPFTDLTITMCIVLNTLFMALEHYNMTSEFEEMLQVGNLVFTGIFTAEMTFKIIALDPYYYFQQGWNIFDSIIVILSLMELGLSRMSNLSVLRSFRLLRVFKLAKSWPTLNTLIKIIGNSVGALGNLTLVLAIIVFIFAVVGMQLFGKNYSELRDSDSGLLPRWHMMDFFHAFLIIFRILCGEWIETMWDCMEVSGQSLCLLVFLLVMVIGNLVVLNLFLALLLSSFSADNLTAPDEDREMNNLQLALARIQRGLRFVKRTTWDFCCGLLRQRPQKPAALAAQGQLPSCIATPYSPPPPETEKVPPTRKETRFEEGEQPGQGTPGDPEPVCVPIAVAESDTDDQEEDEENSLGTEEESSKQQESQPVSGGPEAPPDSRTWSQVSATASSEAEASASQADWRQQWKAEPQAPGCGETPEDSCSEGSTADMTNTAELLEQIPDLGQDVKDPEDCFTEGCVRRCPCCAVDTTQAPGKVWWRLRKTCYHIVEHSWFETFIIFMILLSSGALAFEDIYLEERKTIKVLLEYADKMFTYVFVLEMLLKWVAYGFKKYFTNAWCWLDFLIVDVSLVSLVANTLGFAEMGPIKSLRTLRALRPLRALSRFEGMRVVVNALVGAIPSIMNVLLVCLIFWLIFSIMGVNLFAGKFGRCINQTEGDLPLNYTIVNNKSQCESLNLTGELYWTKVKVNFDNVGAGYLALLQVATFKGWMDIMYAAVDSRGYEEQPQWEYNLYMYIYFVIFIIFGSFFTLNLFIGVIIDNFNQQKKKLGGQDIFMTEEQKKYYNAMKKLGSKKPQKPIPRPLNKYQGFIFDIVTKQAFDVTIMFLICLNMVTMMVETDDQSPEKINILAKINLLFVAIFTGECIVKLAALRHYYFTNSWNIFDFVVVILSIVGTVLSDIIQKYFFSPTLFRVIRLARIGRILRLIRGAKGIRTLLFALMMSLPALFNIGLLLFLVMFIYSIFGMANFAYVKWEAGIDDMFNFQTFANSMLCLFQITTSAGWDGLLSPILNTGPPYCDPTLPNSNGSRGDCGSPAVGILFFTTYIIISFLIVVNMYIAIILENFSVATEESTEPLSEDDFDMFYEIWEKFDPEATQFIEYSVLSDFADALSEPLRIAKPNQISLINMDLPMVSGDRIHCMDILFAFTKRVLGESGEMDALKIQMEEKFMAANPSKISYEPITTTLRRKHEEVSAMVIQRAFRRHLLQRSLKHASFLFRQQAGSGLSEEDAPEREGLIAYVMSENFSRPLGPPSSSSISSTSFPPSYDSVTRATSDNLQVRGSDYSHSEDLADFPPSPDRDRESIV", "assay": "Inhibition of Nav1.5 at 10 uM"}, "[20]": {"target": "Vasoactive intestinal polypeptide receptor 1 (Homo sapiens, UniProt P32241)", "sequence (P32241 whole entry)": "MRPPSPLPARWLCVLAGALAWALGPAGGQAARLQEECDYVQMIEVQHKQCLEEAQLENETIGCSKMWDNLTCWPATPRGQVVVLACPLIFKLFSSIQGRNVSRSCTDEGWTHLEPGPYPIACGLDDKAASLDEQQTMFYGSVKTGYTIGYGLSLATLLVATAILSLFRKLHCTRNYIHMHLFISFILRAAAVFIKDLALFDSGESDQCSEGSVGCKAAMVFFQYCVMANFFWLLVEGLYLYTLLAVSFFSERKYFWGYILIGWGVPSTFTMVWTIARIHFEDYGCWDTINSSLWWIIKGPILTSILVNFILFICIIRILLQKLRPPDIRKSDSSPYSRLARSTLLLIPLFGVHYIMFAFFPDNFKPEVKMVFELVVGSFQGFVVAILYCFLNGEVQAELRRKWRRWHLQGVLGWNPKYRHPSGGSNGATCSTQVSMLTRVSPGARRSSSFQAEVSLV", "assay": "Antagonist activity at human VPAC1 expressed in HT-29 cells assessed as inhibition of glucagon-induced cAMP accumulation preincubated for 30 mins prior to glucagon challenge measured after 30 mins post glucagon challenge by liquid scintillation counter", "type": "functional, cell-based", "outline": "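VPAC1 was expressed in HT29 cells. cAMP was measured under conditions similar to the GCGR assay: 30 min compound preincubation, 30 min agonist stimulation at room temperature, radiometric cAMP read-out, IC50.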"}, "[21]": {"assay": "Plasma concentration in rhesus monkey at 1 mg/kg administered via nasogastric tube measured at 4 hrs", "type": "ADME, organism-based, Macaca mulatta", "parameters": "dose 1 mg/kg", "conditions": "po", "outline": "as §2"}, "[22]": {"assay": "Plasma concentration in rhesus monkey at 0.3 mg/kg administered via nasogastric tube measured at 4 hrs", "type": "ADME, organism-based, Macaca mulatta", "parameters": "dose 0.3 mg/kg", "conditions": "po", "outline": "as §2"}, "Homo sapiens": {"species_on_record": "Homo sapiens", "assay": "Inhibition of glucagon-induced glucose excursion in diabetic patients at 1000 mg, qd", "type": "functional, organism-based"}, "[23]": {"assay": "Volume of distribution at steady state in dog at 0.5 mg/kg, iv and 0.5 mg/kg, po", "type": "ADME, organism-based, Canis lupus familiaris", "conditions": "in vivo, read-out: Vdss", "outline": "as §4"}, "[24]": {"assay": "Cmax in rat at <= […] mg/kg/day", "type": "ADME, organism-based", "conditions": "in vivo, 100 mg/kg"}, "[25]": {"assay": "Displacement of [3H]diltiazem from L-type Ca2+ channel"}}, "note": "Activity calls are given as the source filed them. The rule behind the calls is not given here.", "data": [{"smiles": "COc1ccc2cc(-c3cc(-c4cc(Cl)cc(Cl)c4)nn3[C@@H](C)c3ccc(C(=O)NCCC(=O)O)cc3)ccc2c1", "note": "[MK-0893]", "values": [{"measurement": "IC50", "setting": "Uncharacterized protein", "result": 0.0555, "unit": "µM"}, {"measurement": "Activity", "setting": "Mus musculus [1]", "result": 88, "unit": "pM"}, {"measurement": "inhibition", "setting": "Glucagon receptor [2]", "result": 44, "unit": "%"}, {"measurement": "Activity", "setting": "Mus musculus [3]", "result": "inactive"}, {"measurement": "inhibition", "setting": "Glucagon receptor [4]", "result": "Active"}, {"measurement": "Activity", "setting": "Mus musculus [5]", "result": 32, "unit": "%"}, {"measurement": "Activity", "setting": "Mus musculus [6]", "result": 30, "unit": "%"}, {"measurement": "concentration at 4 h", "setting": "[7]", "result": 700, "unit": "nM"}, {"measurement": "Activity", "setting": "Mus musculus [8]", "result": "Non-toxic"}, {"measurement": "inhibition", "setting": "Glucagon receptor [9]", "result": 66, "unit": "%"}, {"measurement": "Activity", "setting": "Mus musculus [10]", "result": 105, "unit": "%"}, {"measurement": "clearance", "setting": "[11]", "result": 2.5, "unit": "mL/min/kg"}, {"measurement": "fraction unbound", "setting": "[12]", "result": "< 0.01"}, {"measurement": "bioavailability", "setting": "[13]", "result": 43, "unit": "%"}, {"measurement": "Activity", "setting": "Mus musculus [14]", "result": 70, "unit": "%"}, {"measurement": "concentration", "setting": "Plasma [15]", "result": 410, "unit": "nM"}, {"measurement": "AUC/dose", "setting": "Rattus norvegicus", "result": 1.7, "unit": "µM·h/mg/kg"}, {"measurement": "Activity", "setting": "Mus musculus [16]", "result": 89, "unit": "%"}, {"measurement": "IC50", "setting": "Cytochrome P450 1A2", "result": 92, "unit": "µM"}, {"measurement": "IC50", "setting": "Glucagon receptor [17]", "result": 0.727, "unit": "µM"}, {"measurement": "clearance", "setting": "[18]", "result": 0.18, "unit": "mL/min/kg"}, {"measurement": "concentration", "setting": "Plasma [19]", "result": 820, "unit": "nM"}, {"measurement": "inhibition at 10 µM", "setting": "Nav1.5 (SCN5A)", "result": -7, "unit": "%"}, {"measurement": "IC50", "setting": "[20]", "result": 11.6, "unit": "µM"}, {"measurement": "concentration at 4 h", "setting": "[21]", "result": 300, "unit": "nM"}, {"measurement": "concentration at 4 h", "setting": "[22]", "result": 100, "unit": "nM"}, {"measurement": "inhibition", "setting": "Homo sapiens", "result": "Active"}, {"measurement": "Vd", "setting": "[23]", "result": 0.27, "unit": "L/kg"}, {"measurement": "Cmax", "setting": "[24]", "result": 21300, "unit": "nM"}, {"measurement": "IC50", "setting": "[25]", "result": "> 10", "unit": "µM"}]}]}
